The term IC50 denotes the point on the concentration scale where inhibition reaches its midpoint.

Positions of bridges follow the written chain, without caps; N, C: chain ends. Residues, ends and D or L forms follow the SMILES beside them.

Chain of Sodium channel protein type 5 subunit alpha (Q14524 whole entry): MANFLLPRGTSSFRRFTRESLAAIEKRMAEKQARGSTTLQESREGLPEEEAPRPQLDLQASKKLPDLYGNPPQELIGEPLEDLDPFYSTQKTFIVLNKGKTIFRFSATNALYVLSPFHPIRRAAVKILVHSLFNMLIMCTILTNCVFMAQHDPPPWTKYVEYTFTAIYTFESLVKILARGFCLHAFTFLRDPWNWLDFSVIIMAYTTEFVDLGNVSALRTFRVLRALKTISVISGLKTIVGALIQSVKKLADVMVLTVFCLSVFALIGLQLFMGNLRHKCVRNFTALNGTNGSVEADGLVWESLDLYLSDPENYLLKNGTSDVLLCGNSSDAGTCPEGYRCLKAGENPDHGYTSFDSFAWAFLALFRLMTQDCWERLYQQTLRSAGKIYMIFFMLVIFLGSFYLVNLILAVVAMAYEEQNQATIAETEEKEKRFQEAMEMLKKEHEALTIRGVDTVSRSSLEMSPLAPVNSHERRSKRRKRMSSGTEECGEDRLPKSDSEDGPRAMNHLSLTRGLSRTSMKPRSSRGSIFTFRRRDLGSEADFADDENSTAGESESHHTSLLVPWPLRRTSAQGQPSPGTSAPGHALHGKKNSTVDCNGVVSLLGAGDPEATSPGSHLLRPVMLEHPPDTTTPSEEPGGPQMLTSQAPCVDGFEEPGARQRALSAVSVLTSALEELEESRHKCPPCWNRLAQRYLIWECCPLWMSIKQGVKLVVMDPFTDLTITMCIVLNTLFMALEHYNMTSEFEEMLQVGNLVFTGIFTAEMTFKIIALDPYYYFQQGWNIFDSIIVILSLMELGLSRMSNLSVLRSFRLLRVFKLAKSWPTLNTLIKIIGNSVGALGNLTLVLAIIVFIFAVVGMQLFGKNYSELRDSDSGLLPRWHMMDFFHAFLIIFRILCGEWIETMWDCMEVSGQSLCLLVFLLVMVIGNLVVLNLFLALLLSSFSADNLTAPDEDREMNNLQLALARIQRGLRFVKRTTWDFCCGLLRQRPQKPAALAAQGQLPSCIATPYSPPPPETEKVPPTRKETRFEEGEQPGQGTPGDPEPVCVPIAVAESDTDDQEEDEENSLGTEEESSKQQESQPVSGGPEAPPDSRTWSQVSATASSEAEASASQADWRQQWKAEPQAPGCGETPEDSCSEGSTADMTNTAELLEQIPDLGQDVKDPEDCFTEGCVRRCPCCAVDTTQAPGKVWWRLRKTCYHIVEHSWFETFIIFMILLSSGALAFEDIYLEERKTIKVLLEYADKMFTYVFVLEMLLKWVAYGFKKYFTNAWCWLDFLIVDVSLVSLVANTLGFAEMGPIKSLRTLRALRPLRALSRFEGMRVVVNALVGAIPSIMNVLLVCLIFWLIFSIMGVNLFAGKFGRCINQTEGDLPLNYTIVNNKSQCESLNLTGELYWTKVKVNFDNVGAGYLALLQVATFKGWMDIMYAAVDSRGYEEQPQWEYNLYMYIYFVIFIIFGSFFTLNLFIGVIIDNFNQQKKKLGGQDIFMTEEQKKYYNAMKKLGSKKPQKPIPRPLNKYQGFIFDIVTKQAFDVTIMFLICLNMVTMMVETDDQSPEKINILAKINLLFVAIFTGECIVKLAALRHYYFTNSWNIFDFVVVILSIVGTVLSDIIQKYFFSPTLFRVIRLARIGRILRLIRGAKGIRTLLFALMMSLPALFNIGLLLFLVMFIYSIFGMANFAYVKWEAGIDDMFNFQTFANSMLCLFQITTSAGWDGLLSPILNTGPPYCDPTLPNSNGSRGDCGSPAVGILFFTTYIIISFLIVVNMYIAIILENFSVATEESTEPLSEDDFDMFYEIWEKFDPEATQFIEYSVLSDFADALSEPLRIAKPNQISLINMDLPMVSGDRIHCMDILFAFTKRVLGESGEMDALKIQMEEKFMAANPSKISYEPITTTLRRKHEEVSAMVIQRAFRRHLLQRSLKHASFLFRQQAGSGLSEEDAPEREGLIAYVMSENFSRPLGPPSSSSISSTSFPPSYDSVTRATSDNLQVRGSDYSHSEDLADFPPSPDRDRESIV

This experiment has as its target Sodium channel protein type 5 subunit alpha (Homo sapiens, UniProt Q14524). The experiment can be described thus: Inhibition of human Nav1.5 expressed in HEK293 cells assessed as inward peak current by ion-works quattro patch clamp electrophysiology method. The experiment is classed as cell-based. A digest of the protocol: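 Stable HEK293 line expressing human NaV1.5, recorded by population patch clamp on the IonWorks Quattro.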
In general terms: In patch-clamp work, channel activity is measured electrically.
In the case of `CC[C@H](C)[C@@H]1NC(=O)[C@@H]2CSSC[C@@H]3NC(=O)[C@H](C(C)C)NC(=O)[C@H](CC(C)C)NC(=O)[C@H](CC(N)=O)NC(=O)[C@@H]4CCCN4C(=O)[C@H](CCCNC(=N)N)NC(=O)[C@H](CSSC[C@H](NC(=O)[C@@H](N)CC(=O)O)C(=O)N[C@@H](CC(C)C)C(=O)NCC(=O)N[C@@H](Cc4ccccc4)C(=O)N[C@@H](CCSC)C(=O)N[C@@H](CCCNC(=N)N)C(=O)N[C@@H](CCC(=O)O)C(=O)N2)NC(=O)[C@H](CSSC[C@@H](C(=O)N[C@@H](CCCCN)C(=O)N[C@@H](Cc2ccc(O)cc2)C(=O)N[C@H](C(=O)N[C@@H](Cc2ccccc2)C(N)=O)C(C)C)NC(=O)[C@H](Cc2c[nH]c4ccccc24)NC(=O)[C@H](CCCCN)NC(=O)[C@H](Cc2cnc[nH]2)NC(=O)[C@H]([C@@H](C)O)NC(=O)[C@H](CCCNC(=N)N)NC(=O)[C@H](CO)NC3=O)NC(=O)[C@H](CCCCN)NC(=O)[C@H](CC(=O)O)NC(=O)[C@H](CC(N)=O)NC(=O)[C@H](CC(=O)O)NC(=O)[C@@H]2CCCN2C1=O` (H-DCLGFMRECIPDNDKCCRPNLVCSRTHKWCKYVF-NH2; disulfide 2-17, 9-23, 16-30), the IC50 is over 5 µM. With `CSCC[C@@H]1NC(=O)[C@H](Cc2ccccc2)NC(=O)CNC(=O)[C@H](CC(C)C)NC(=O)[C@@H](NC(=O)[C@@H](N)CC(=O)O)CSSC[C@@H]2NC(=O)[C@@H]3CSSC[C@@H](C(=O)N[C@@H](CCCCN)C(=O)N[C@@H](Cc4ccc(O)cc4)C(=O)N[C@H](C(=O)N[C@@H](Cc4ccccc4)C(N)=O)C(C)C)NC(=O)[C@H](Cc4c[nH]c5ccccc45)NC(=O)[C@H](CCCCN)NC(=O)[C@H](Cc4cnc[nH]4)NC(=O)[C@H]([C@@H](C)O)NC(=O)[C@H](CCCNC(=N)N)NC(=O)[C@H](CO)NC(=O)[C@H](CSSC[C@H](NC(=O)[C@H](CCCCN)NC(=O)[C@H](CCCNC(=N)N)NC1=O)C(=O)N[C@@H](Cc1ccccc1)C(=O)N1CCC[C@H]1C(=O)N[C@@H](CC(=O)O)C(=O)N[C@@H](CC(N)=O)C(=O)N[C@@H](CC(=O)O)C(=O)N[C@@H](CCCCN)C(=O)N3)NC(=O)[C@H](C(C)C)NC(=O)[C@H](CC(C)C)NC(=O)[C@H](CC(N)=O)NC(=O)[C@@H]1CCCN1C(=O)[C@H](CCCNC(=N)N)NC2=O` (H-DCLGFMRKCFPDNDKCCRPNLVCSRTHKWCKYVF-NH2; disulfide 2-17, 9-23, 16-30) the figure was over 5 µM; with `CSCC[C@@H]1NC(=O)[C@H](Cc2ccccc2)NC(=O)CNC(=O)[C@H](CC(C)C)NC(=O)[C@@H](NC(=O)[C@@H](N)CC(=O)O)CSSC[C@@H]2NC(=O)[C@@H]3CSSC[C@@H](C(=O)N[C@@H](CCCCN)C(=O)N[C@@H](Cc4ccc(O)cc4)C(=O)N[C@H](C(=O)N[C@@H](Cc4ccccc4)C(N)=O)C(C)C)NC(=O)[C@H](Cc4c[nH]c5ccccc45)NC(=O)[C@H](CCCCN)NC(=O)[C@H](Cc4cnc[nH]4)NC(=O)[C@H]([C@@H](C)O)NC(=O)[C@H](CCCNC(=N)N)NC(=O)[C@H](CO)NC(=O)[C@H](CSSC[C@H](NC(=O)[C@H](CCCCN)NC(=O)[C@H](CCCNC(=N)N)NC1=O)C(=O)N[C@@H](Cc1cnc[nH]1)C(=O)N1CCC[C@H]1C(=O)N[C@@H](CC(=O)O)C(=O)N[C@@H](CC(N)=O)C(=O)N[C@@H](CC(=O)O)C(=O)N[C@@H](CCCCN)C(=O)N3)NC(=O)[C@H](C(C)C)NC(=O)[C@H](CC(C)C)NC(=O)[C@H](CC(N)=O)NC(=O)[C@@H]1CCCN1C(=O)[C@H](CCCNC(=N)N)NC2=O` (H-DCLGFMRKCHPDNDKCCRPNLVCSRTHKWCKYVF-NH2; disulfide 2-17, 9-23, 16-30), over 5 µM. For the compound `CC[C@H](C)[C@@H]1NC(=O)[C@@H]2CSSC[C@@H]3NC(=O)[C@H](C(C)C)NC(=O)[C@H](CC(C)C)NC(=O)[C@H](CC(N)=O)NC(=O)[C@@H]4CCCN4C(=O)[C@H](CCCNC(=N)N)NC(=O)[C@H](CSSC[C@H](NC(=O)[C@@H](N)CC(=O)O)C(=O)N[C@@H](CC(C)C)C(=O)NCC(=O)N[C@@H](Cc4ccccc4)C(=O)N[C@@H](CCSC)C(=O)N[C@@H](CCCNC(=N)N)C(=O)N[C@@H](CCCCN)C(=O)N2)NC(=O)[C@H](CSSC[C@@H](C(=O)N[C@@H](CCCCN)C(=O)N[C@@H](Cc2ccc(O)cc2)C(=O)N[C@H](C(=O)N[C@@H](Cc2ccccc2)C(N)=O)C(C)C)NC(=O)[C@H](Cc2c[nH]c4ccccc24)NC(=O)[C@H](CCCCN)NC(=O)[C@H](Cc2cnc[nH]2)NC(=O)[C@H]([C@@H](C)O)NC(=O)[C@H](CCCNC(=N)N)NC(=O)[C@H](CO)NC3=O)NC(=O)[C@H](CCCCN)NC(=O)[C@H](CC(=O)O)NC(=O)[C@H](CCCCN)NC(=O)[C@H](CC(=O)O)NC(=O)[C@@H]2CCCN2C1=O` (H-DCLGFMRKCIPDKDKCCRPNLVCSRTHKWCKYVF-NH2; disulfide 2-17, 9-23, 16-30), the half-inhibitory concentration (IC50) is over 5 µM. As for `CC[C@H](C)[C@@H]1NC(=O)[C@@H]2CSSC[C@@H]3NC(=O)[C@H](C(C)C)NC(=O)[C@H](CC(C)C)NC(=O)[C@H](CC(N)=O)NC(=O)[C@@H]4CCCN4C(=O)[C@H](CCCNC(=N)N)NC(=O)[C@H](CSSC[C@H](NC(=O)[C@@H](N)CC(=O)O)C(=O)N[C@@H](CC(C)C)C(=O)NCC(=O)N[C@@H](Cc4ccccc4)C(=O)N[C@@H](CCSC)C(=O)N[C@@H](CCCNC(=N)N)C(=O)N[C@@H](CCCCN)C(=O)N2)NC(=O)[C@H](CSSC[C@@H](C(=O)N[C@@H](CCCCN)C(=O)N[C@@H](Cc2ccc(O)cc2)C(=O)N[C@H](C(=O)N[C@@H](Cc2ccccc2)C(N)=O)C(C)C)NC(=O)[C@H](Cc2c[nH]c4ccccc24)NC(=O)[C@H](CCCCN)NC(=O)[C@H](Cc2c[nH]cn2)NC(=O)[C@H]([C@@H](C)O)NC(=O)[C@H](CCCNC(=N)N)NC(=O)[C@H](CO)NC3=O)NC(=O)[C@H](CCC(=O)O)NC(=O)[C@H](CC(=O)O)NC(=O)[C@H](CC(N)=O)NC(=O)[C@H](CC(=O)O)NC(=O)[C@@H]2CCCN2C1=O` (H-DCLGFMRKCIPDNDECCRPNLVCSRTHKWCKYVF-NH2; disulfide 2-17, 9-23, 16-30), the figure is over 5 µM; as for `CC[C@H](C)[C@@H]1NC(=O)[C@@H]2CSSC[C@@H]3NC(=O)[C@H](CCC(=O)O)NC(=O)[C@H](CC(C)C)NC(=O)[C@H](CC(N)=O)NC(=O)[C@@H]4CCCN4C(=O)[C@H](CCCNC(=N)N)NC(=O)[C@H](CSSC[C@H](NC(=O)[C@@H](N)CC(=O)O)C(=O)N[C@@H](CC(C)C)C(=O)NCC(=O)N[C@@H](Cc4ccccc4)C(=O)N[C@@H](CCSC)C(=O)N[C@@H](CCCNC(=N)N)C(=O)N[C@@H](CCCCN)C(=O)N2)NC(=O)[C@H](CSSC[C@@H](C(=O)N[C@@H](CCCCN)C(=O)N[C@@H](Cc2ccc(O)cc2)C(=O)N[C@H](C(=O)N[C@@H](Cc2ccccc2)C(N)=O)C(C)C)NC(=O)[C@H](Cc2c[nH]c4ccccc24)NC(=O)[C@H](CCCCN)NC(=O)[C@H](Cc2cnc[nH]2)NC(=O)[C@H]([C@@H](C)O)NC(=O)[C@H](CCCNC(=N)N)NC(=O)[C@H](CO)NC3=O)NC(=O)[C@H](CCCCN)NC(=O)[C@H](CC(=O)O)NC(=O)[C@H](CC(N)=O)NC(=O)[C@H](CC(=O)O)NC(=O)[C@@H]2CCCN2C1=O` (H-DCLGFMRKCIPDNDKCCRPNLECSRTHKWCKYVF-NH2; disulfide 2-17, 9-23, 16-30), over 5 µM. In the case of `CC[C@H](C)[C@@H]1NC(=O)[C@@H]2CSSC[C@@H]3NC(=O)[C@H](CCCNC(=N)N)NC(=O)[C@H](CC(C)C)NC(=O)[C@H](CC(N)=O)NC(=O)[C@@H]4CCCN4C(=O)[C@H](CCCNC(=N)N)NC(=O)[C@H](CSSC[C@H](NC(=O)[C@@H](N)CC(=O)O)C(=O)N[C@@H](CC(C)C)C(=O)NCC(=O)N[C@@H](Cc4ccccc4)C(=O)N[C@@H](CCSC)C(=O)N[C@@H](CCCNC(=N)N)C(=O)N[C@@H](CCCCN)C(=O)N2)NC(=O)[C@H](CSSC[C@@H](C(=O)N[C@@H](CCCCN)C(=O)N[C@@H](Cc2ccc(O)cc2)C(=O)N[C@H](C(=O)N[C@@H](Cc2ccccc2)C(N)=O)C(C)C)NC(=O)[C@H](Cc2c[nH]c4ccccc24)NC(=O)[C@H](CCCCN)NC(=O)[C@H](Cc2cnc[nH]2)NC(=O)[C@H]([C@@H](C)O)NC(=O)[C@H](CCCNC(=N)N)NC(=O)[C@H](CO)NC3=O)NC(=O)[C@H](CCCCN)NC(=O)[C@H](CC(=O)O)NC(=O)[C@H](CC(N)=O)NC(=O)[C@H](CC(=O)O)NC(=O)[C@@H]2CCCN2C1=O` (H-DCLGFMRKCIPDNDKCCRPNLRCSRTHKWCKYVF-NH2; disulfide 2-17, 9-23, 16-30), the IC50 was over 5 µM.

`CC[C@H](C)[C@@H]1NC(=O)[C@@H]2CSSC[C@@H]3NC(=O)[C@H](C(C)C)NC(=O)[C@H](CC(C)C)NC(=O)[C@H](CC(N)=O)NC(=O)[C@@H]4CCCN4C(=O)[C@H](CCCNC(=N)N)NC(=O)[C@H](CSSC[C@H](NC(=O)[C@@H](N)CC(=O)O)C(=O)N[C@@H](CC(C)C)C(=O)NCC(=O)N[C@@H](Cc4ccccc4)C(=O)N[C@@H](CCSC)C(=O)N[C@@H](CCCNC(=N)N)C(=O)N[C@@H](CCCCN)C(=O)N2)NC(=O)[C@H](CSSC[C@@H](C(=O)N[C@@H](CCCCN)C(=O)N[C@@H](Cc2ccc(O)cc2)C(=O)N[C@H](C(=O)N[C@@H](Cc2ccccc2)C(N)=O)C(C)C)NC(=O)[C@H](Cc2c[nH]c4ccccc24)NC(=O)[C@H](CCCCN)NC(=O)[C@H](Cc2cnc[nH]2)NC(=O)[C@H]([C@@H](C)O)NC(=O)[C@H](CCCCN)NC(=O)[C@H](CO)NC3=O)NC(=O)[C@H](CCCCN)NC(=O)[C@H](CC(=O)O)NC(=O)[C@H](CC(N)=O)NC(=O)[C@H](CC(=O)O)NC(=O)[C@@H]2CCCN2C1=O` (H-DCLGFMRKCIPDNDKCCRPNLVCSKTHKWCKYVF-NH2; disulfide 2-17, 9-23, 16-30): the half-inhibitory concentration (IC50) was over 5 µM.
